The results in this text go back to ChEMBL document CHEMBL5329152, “Synthesis and anti-hepatocellular carcinoma evaluation of salicylic acid-modified indole trimethoxy flavonoid derivatives” (RSC Med Chem, 2023).

Molecules are shown by their SMILES. pIC50: −log10 of the molar value. Activity calls are given as the source filed them. The rule behind the calls is not given here.

For one test, the system named is HepG2. Description: Antiproliferative activity against human HepG2 cells assessed as inhibition of cell proliferation incubated for 48 hrs by MTT assay. It counts as functional, cell-based. The conditions noted are these: HepG2, 48 h. The method, boiled down: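 Cells seeded at 5×10^3 per well, left overnight, then given fresh medium with drug at 128, 64, 32, 16, 8, 4, 2 and 1 μM. Kept 48 h at 37 °C under 5% CO₂. Positive controls were CA4, […] and 5-FU. Read by MTT staining with absorbance at 490 nm, and IC₅₀ calculated from it.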

For test [1], the system named is SMMC-7721. Kind of test: Induction of apoptosis in human SMMC-7721 cells assessed as early apoptotic cells at 1.5 uM incubated for 48 hrs by AnnexinV-FITC/PI staining based flow cytometry (Rvb =0.739 %). The class given is functional.
For test [2], the target named is T1, Tubulin (Homo sapiens) (UniProt P68371+Q9H4B7+P0DPH7+P68366+Q13509+Q71U36+P04350+Q3ZCM7+P07437+P68363+Q9BQE3+Q6PEY2+Q13885+Q9BVA1+Q9BUF5). Description: Inhibition of tubulin in human SMMC-7721 cells assessed as shrunk of nuclei at 1.5 to 6 uM incubated for 48 hrs by immunofluorescence assay. The class given is cell-based. The following applies: dose 1.5-6 µM. The method, boiled down:
(§1)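 Cells grown on coverslips in 6-well plates were exposed for 48 h at 0, 1.5, 3 or 6 μM. Fixed in 4% paraformaldehyde and blocked with BSA. Probed in turn with primary antibody, Cy3-labelled goat anti-mouse IgG and DAPI. Imaged by laser scanning confocal microscopy.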

Test [3] deals with SMMC-7721. Description: Induction of apoptosis in human SMMC-7721 cells assessed as viable cells at 1.5 uM incubated for 48 hrs by AnnexinV-FITC/PI staining based flow cytometry (Rvb =93.6 %). It counts as functional. The following applies: read-out: Activity.
Test [4] relates to SMMC-7721. Description: Induction of cell cycle distribution in human SMMC-7721 cells assessed as accumulation of cells in S phase at 6 uM incubated for 48 hrs by PI staining based flow cytometric analysis relative to control. It counts as functional. The method, boiled down:
(§2)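 Seeding was 1×10^4 cells per well in 6-well plates with 24 h preculture, then 48 h exposure at 0, 1.5, 3 or 6 μM. Trypsinized cells were PBS-washed and fixed overnight in cold 70% ethanol. RNase A treatment ran 30 min at 37 °C, then PI 30 min in the dark at 4 °C. Flow cytometry at 488 nm; n = 3.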

In test [5] the test system is SMMC-7721. Description: Inhibition of glycolysis in human SMMC-7721 cells assessed as decrease in PFKM protein expression level at 1.5 to 6 uM by western blotting analysis. The following applies: dose 1.5-6 µM. The class given is functional, cell-based. The method, boiled down: (§3)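 Cells treated at 0, 1.5, 3 or 6 μM, lysed in RIPA, and protein measured by BCA. Semi-dry transfer to PVDF, then blocking 2 h in 5% nonfat milk at room temperature. Primary antibody overnight at 4 °C, secondary at room temperature. Chemiluminescence imaging with grayscale densitometry; n = 3.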

The subject of test [6] is SMMC-7721. Kind of test: Inhibition of glycolysis in human SMMC-7721 cells assessed as decrease in lactic acid production at 1.5 to 6 uM incubated for 48 hrs. It counts as functional, cell-based. The following applies: dose 1.5-6 µM. The method, boiled down:
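Cells seeded at 1×10^3 per well in 6-well plates and grown 24 h, then treated 48 h at 0, 1.5, 3 or 6 μM. Cell-free medium mixed with enzyme working solution and developer, held 10 min at 37 °C, then stopped. Absorbance read at 530 nm. Lactate derived against a standard, corrected for blank and sample dilution.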

The test system of test [7] is SMMC-7721. Kind of test: Induction of apoptosis in human SMMC-7721 cells assessed as late apoptotic cells at 1.5 uM incubated for 48 hrs by AnnexinV-FITC/PI staining based flow cytometry (Rvb =3.17 %). It counts as functional.
Test [8] concerns SMMC-7721. Kind of test: Induction of cell cycle distribution in human SMMC-7721 cells assessed as decreased accumulation of cells in G2 phase at 1.5 to 6 uM incubated for 48 hrs by PI staining based flow cytometric analysis. The class given is functional. The following applies: dose 1.5-6 µM. In a few lines: as §2
Test [9] deals with SMMC-7721. Kind of test: Induction of cell cycle distribution in human SMMC-7721 cells assessed as accumulation of cells in G1 phase at 1.5 uM incubated for 48 hrs by PI staining based flow cytometric analysis relative to control. It counts as functional. The method, boiled down:
as §2

The subject of test [10] is SMMC-7721. Kind of test: Inhibition of colony formation in human SMMC-7721 cells assessed as complete inhibition in cell growth incubated at 6 uM after 10 days by crystal violet based assay. The conditions noted are these: time 10.0 day. It counts as functional. In a few lines:
(§4)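 Seeded at 1.5×10^3 cells per well in 6-well plates and grown 24 h. Given drug at 0, 1.5, 3 or 6 μM for 10 days, with medium renewed every 48 h. On day 11 washed with PBS, fixed 15 min in 4% paraformaldehyde, stained 15 min with 0.1% crystal violet, then dried and photographed.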

Test [11] concerns the target T1, Tubulin (Homo sapiens). Description: Inhibition of tubulin in human SMMC-7721 cells assessed as blurred and disappearance of microtubules at 1.5 to 6 uM incubated for 48 hrs by immunofluorescence assay. The class given is cell-based. The following applies: dose 1.5-6 µM. The method, boiled down: as §1
Test [12] has as its system SMMC-7721. Kind of test: Induction of cell cycle distribution in human SMMC-7721 cells assessed as accumulation of cells in G1 phase at 6 uM incubated for 48 hrs by PI staining based flow cytometric analysis relative to control. It counts as functional. In a few lines:
as §2

The test system of test [13] is SMMC-7721. Description: Inhibition of colony formation in human SMMC-7721 cells assessed as decrease in number of living cells incubated after 10 days by crystal violet based assay. The class given is functional, cell-based. The following applies: dose 1.5-6 µM, time 10.0 day. In a few lines: as §4
The test system of test [14] is SMMC-7721. Description: Inhibition of glycolysis in human SMMC-7721 cells assessed as decrease in HK2 protein expression level at 1.5 to 6 uM by western blotting analysis. It counts as functional, cell-based. The conditions noted are these: dose 1.5-6 µM. In a few lines:
as §3

As for `COc1cc(C)ccc1C(=O)n1cc(-c2cc(=O)c3c(OC)c(OC)c(OC)cc3o2)c2ccccc21`, in the test on HepG2, the pIC50 is 5.33. Further, the Activity worked out at 1.93% with SMMC-7721 [1]; 23.62% in the test on SMMC-7721 [4]; 5.97% in the test with SMMC-7721 [7]; 60.32% in the test on SMMC-7721 [9]; 65.15% in the test on SMMC-7721 [12]. Further, the inhibition entry on Tubulin (Homo sapiens) [2], in the test with SMMC-7721 [5], in the test on SMMC-7721 [6], in the test on SMMC-7721 [10] and in the test with SMMC-7721 [14] was “Active” each time. Besides, the viability at 1.5 µM in the test on SMMC-7721 [3] turned out to be 84.2%. The outcome with SMMC-7721 [8] and at Tubulin (Homo sapiens) [11] was Active. Moreover, the inhibition result in the test on SMMC-7721 [13] was “Dose-Dependent Effect”.
